pIC50: −log10 of the molar value. Calls of active or inactive are those of the source. The calls are words filed in the database; no cut-off is given here.
Tests used:
[1] = Solubility of the compound in 1% DMSO/water solution; assay type: physicochemical; conditions: buffer
[2] = system: NCI-H460; assay: Antiproliferative activity against human NCI-H460 cells using 10% 2-HPbetaCD compound formulation after 72 hrs by MTT assay; assay type: functional, cell-based; conditions: NCI-H460, 72 h
Procedure, shortened: (§1)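 MTT anti-proliferation on NSCLC lines. Compounds dissolved in DMSO, diluted with water to 1% DMSO, then into growth medium (max 0.032% DMSO on cells); or dissolved in 10% (w/v) 2-HPβCD in water, then diluted (max 0.008% w/w 2-HPβCD in wells; vehicle controls at 0.008%). IC50 = concentration giving 50% loss of viability versus control cells. Cisplatin dissolved in water with stirring.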

[3] = system: HCC827; assay: Antiproliferative activity against human HCC827 cells using 1% DMSO/water compound formulation after 72 hrs by MTT assay; assay type: functional, cell-based; conditions: HCC827, 72 h; procedure, shortened: as §1
[4] = Aqueous solubility of the compound in water; assay type: physicochemical; conditions: buffer
[5] = system: NCI-H1975; assay: Antiproliferative activity against human NCI-H1975 cells using 10% 2-HPbetaCD compound formulation after 72 hrs by MTT assay; assay type: functional, cell-based; conditions: NCI-H1975, 72 h; procedure, shortened: as §1
[6] = system: NCI-H1975; assay: Antiproliferative activity against human NCI-H1975 cells using 1% DMSO/water compound formulation after 72 hrs by MTT assay; assay type: functional, cell-based; conditions: NCI-H1975, 72 h; procedure, shortened: as §1
[7] = Solubility of the compound in 10% 2-HPbetaCD/water solution; assay type: physicochemical
[8] = system: HCC827; assay: Antiproliferative activity against human HCC827 cells using 10% 2-HPbetaCD compound formulation after 72 hrs by MTT assay; assay type: functional, cell-based; conditions: HCC827, 72 h; procedure, shortened: as §1
[9] = system: A549; assay: Antiproliferative activity against human A549 cells using 1% DMSO/water compound formulation after 72 hrs by MTT assay; assay type: functional, cell-based; conditions: A549, 72 h; procedure, shortened: as §1
[10] = system: NCI-H460; assay: Antiproliferative activity against human NCI-H460 cells using 1% DMSO/water compound formulation after 72 hrs by MTT assay; assay type: functional, cell-based; conditions: NCI-H460, 72 h; procedure, shortened: as §1
[11] = system: A549; assay: Antiproliferative activity against human A549 cells using 10% 2-HPbetaCD compound formulation after 72 hrs by MTT assay; assay type: functional, cell-based; conditions: A549, 72 h; procedure, shortened: as §1
[12] = system: HOP-62; assay: Growth inhibition of human HOP62 cells after 24 hrs by SRB assay; assay type: functional; conditions: HOP-62, 24 h
[13] = system: NCI-H23; assay: Growth inhibition of human NCI-H23 cells assessed as cell growth at 10 uM after 24 hrs by SRB assay relative to control; assay type: functional; conditions: NCI-H23, 24 h, read-out: Activity
Procedure, shortened: (§2)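 NCI DTP one-dose screen: cells plated at density set by doubling rate, incubated overnight, then exposed to compound at 10 μM for 24 hours. Growth percentage from protein density at end versus start of experiment, relative to initial cell number.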

[14] = system: NCI-H226; assay: Growth inhibition of human NCI-H226 cells after 24 hrs by SRB assay; assay type: functional; conditions: NCI-H226, 24 h
[15] = system: NCI-H226; assay: Growth inhibition of human NCI-H226 cells assessed as cell growth at 10 uM after 24 hrs by SRB assay relative to control; assay type: functional; conditions: NCI-H226, 24 h, read-out: Activity; procedure, shortened: as §2
[16] = system: A549; assay: Growth inhibition of human A549 cells after 24 hrs by SRB assay; assay type: functional; conditions: A549, 24 h; for CC50: read-out: LC50 (the source's name)
[17] = system: HOP-92; assay: Growth inhibition of human HOP92 cells assessed as cell growth at 10 uM after 24 hrs by SRB assay relative to control; assay type: functional; conditions: HOP-92, 24 h, read-out: Activity; procedure, shortened: as §2
[18] = system: NCI-H23; assay: Growth inhibition of human NCI-H23 cells after 24 hrs by SRB assay; assay type: functional; conditions: NCI-H23, 24 h; for CC50: read-out: LC50 (the source's name)
[19] = system: NCI-H522; assay: Growth inhibition of human NCI-H522 cells after 24 hrs by SRB assay; assay type: functional; conditions: NCI-H522, 24 h; for CC50: read-out: LC50 (the source's name)
[20] = system: NCI-H460; assay: Growth inhibition of human NCI-H460 cells after 24 hrs by SRB assay; assay type: functional; conditions: NCI-H460, 24 h; for CC50: read-out: LC50 (the source's name)
[21] = system: EKVX; assay: Growth inhibition of human EKVX cells after 24 hrs by SRB assay; assay type: functional
[22] = system: NCI-H322M; assay: Growth inhibition of human NCI-H322M cells after 24 hrs by SRB assay; assay type: functional
[23] = system: NCI-H322M; assay: Growth inhibition of human NCI-H322M cells assessed as cell growth at 10 uM after 24 hrs by SRB assay relative to control; assay type: functional; conditions: read-out: Activity; procedure, shortened: as §2
[24] = system: NCI-H460; assay: Growth inhibition of human NCI-H460 cells assessed as cell growth at 10 uM after 24 hrs by SRB assay relative to control; assay type: functional; conditions: NCI-H460, 24 h, read-out: Activity; procedure, shortened: as §2
[25] = system: HOP-92; assay: Growth inhibition of human HOP92 cells after 24 hrs by SRB assay; assay type: functional; conditions: HOP-92, 24 h; for CC50: read-out: LC50 (the source's name)
[26] = system: HOP-62; assay: Growth inhibition of human HOP62 cells assessed as cell growth at 10 uM after 24 hrs by SRB assay relative to control; assay type: functional; conditions: HOP-62, 24 h, read-out: Activity; procedure, shortened: as §2
[27] = system: A549; assay: Growth inhibition of human A549 cells assessed as cell growth at 10 uM after 24 hrs by SRB assay relative to control; assay type: functional; conditions: A549, 24 h, read-out: Activity; procedure, shortened: as §2
[28] = system: EKVX; assay: Growth inhibition of human EKVX cells assessed as cell growth at 10 uM after 24 hrs by SRB assay relative to control; assay type: functional; conditions: read-out: Activity; procedure, shortened: as §2
[29] = system: NCI-H460; assay: Induction of apoptosis in human NCI-H460 cells assessed as cell shrinkage up to 1 hr by Annexin V-FITC/propidium iodide staining based fluorescence microscopic method; assay type: functional
[30] = system: NCI-H460; assay: Induction of apoptosis in human NCI-H460 cells assessed as cell detachment up to 1 hr by Annexin V-FITC/propidium iodide staining based fluorescence microscopic method; assay type: functional
[31] = system: NCI-H460; assay: Induction of apoptosis in human NCI-H460 cells assessed as cell rounding up to 1 hr by Annexin V-FITC/propidium iodide staining based fluorescence microscopic method; assay type: functional
[32] = system: NCI-H460; assay: Disruption of mitochondrial membrane potential in human NCI-H460 cells at 98 uM up to 1 hr by JC1/DAPI staining based confocal microscopic method; assay type: functional, cell-based

## CC(C)c1n(Cc2ccc3ccccc3c2)cc[n+]1Cc1ccc2ccccc2c1.[Br-]
[1]
  solubility: Soluble
[2]
  pIC50: 6.07
[3]
  pIC50: 5.89
[4]
  solubility: < 500 µg/mL
[5]
  pIC50: 6.21
[6]
  pIC50: 6.16
[7]; 10% 2-HPbetaCD/water solution, read-out: solubility
  solubility: > 4400 µg/mL
[8]
  pIC50: 5.94
[9]
  pIC50: 5.60
[10]
  pIC50: 6.04
[11]
  pIC50: 5.67

## CCCc1n(Cc2ccc3ccccc3c2)cc[n+]1Cc1ccc2ccccc2c1.[Br-]
[1]
  solubility: Soluble
[12]
  GI50: 1260 nM
  LC50: 6190 nM
  TGI: 2800 nM
[13]
  growth at 10 µM: -28.2%
[14]
  GI50: 1310 nM
  LC50: > 100000 nM
  TGI: 3920 nM
[15]
  growth at 10 µM: 0.23%
[16]
  GI50: 2670 nM
  TGI: 12100 nM
  CC50: 60300 nM
[17]
  growth at 10 µM: -38.3%
[18]
  GI50: 521 nM
  TGI: 2510 nM
  CC50: 9770 nM
[19]
  GI50: 378 nM
  TGI: 1680 nM
  CC50: 4920 nM
[20]
  GI50: 1220 nM
  TGI: 3010 nM
  CC50: 7440 nM
[21]
  GI50: 1710 nM
  LC50: 60500 nM
  TGI: 11400 nM
[2]
  pIC50: 5.67
[3]
  pIC50: 5.84
[4]
  solubility: < 500 µg/mL
[22]
  GI50: 1960 nM
  LC50 (lethal concentration 50%): 23800 nM
  TGI: 6000 nM
[5]
  pIC50: 6.20
[23]
  growth at 10 µM: 23.2%
[24]
  growth at 10 µM: 3.26%
[6]
  pIC50: 6.07
[25]
  GI50: 863 nM
  TGI: 2660 nM
  CC50: 7580 nM
[7]; buffer
  solubility: > 4400 µg/mL
[8]
  pIC50: 5.90
[9]
  pIC50: 5.53
[10]
  pIC50: 5.72
[26]
  growth at 10 µM: 5.82%
[27]
  growth at 10 µM: 31.6%
[11]
  pIC50: 5.55
[28]
  growth at 10 µM: 21.1%

## Clc1c(Cl)[n+](Cc2ccc3ccccc3c2)cn1Cc1ccc2ccccc2c1
[29]
  Activity: Active
[3]
  pIC50: 5.22
[30]
  Activity: Active
[6]
  pIC50: 5.30
[9]
  pIC50: 5.05
[10]
  pIC50: 5.30
[31]
  Activity: Active

## Cc1n(Cc2ccc3ccccc3c2)cc[n+]1Cc1ccc2ccccc2c1.[Br-]
[1]
  solubility: Soluble
[12]
  GI50: 1600 nM
  LC50: 45300 nM
  TGI: 8350 nM
[13]
  growth at 10 µM: 5.53%
[14]
  GI50: 1850 nM
  LC50: 64100 nM
  TGI: 10400 nM
[15]
  growth at 10 µM: 19%
[16]
  GI50: 3810 nM
  TGI: 21300 nM
  CC50: 66100 nM
[17]
  growth at 10 µM: -20.3%
[18]
  GI50: 717 nM
  TGI: 2930 nM
  CC50: 10400 nM
[19]
  GI50: 256 nM
  TGI: 1810 nM
  CC50: 6720 nM
[20]
  GI50: 1590 nM
  TGI: 10700 nM
  CC50: 44000 nM
[21]
  GI50: 2320 nM
  LC50: 52400 nM
  TGI: 17100 nM
[2]
  pIC50: 5.57
[3]
  pIC50: 5.63
[4]
  solubility: < 500 µg/mL
[22]
  GI50: 2460 nM
  LC50 (lethal concentration 50%): 32900 nM
  TGI: 10400 nM
[5]
  pIC50: 6.12
[23]
  growth at 10 µM: 48.9%
[24]
  growth at 10 µM: 9.12%
[6]
  pIC50: 6.08
[25]
  GI50: 673 nM
  TGI: 3640 nM
  CC50: 26400 nM
[7]; buffer
  solubility: > 4400 µg/mL
[8]
  pIC50: 5.70
[9]
  pIC50: 5.47
[10]
  pIC50: 5.60
[26]
  growth at 10 µM: 18%
[27]
  growth at 10 µM: 42.3%
[11]
  pIC50: 5.46
[28]
  growth at 10 µM: 47%

## N#CC(C#N)=NNc1cccc(Cl)c1
[32]
  Activity: Active

## CCCCc1n(Cc2ccc3ccccc3c2)cc[n+]1Cc1ccc2ccccc2c1.[Br-]
[1]
  solubility: Soluble
[13]
  growth at 10 µM: -23.8%
[15]
  growth at 10 µM: -0.47%
[17]
  growth at 10 µM: -38.2%
[18]
  GI50: 793 nM
  TGI: 2310 nM
  CC50: 5850 nM
[2]
  pIC50: 5.61
[3]
  pIC50: 5.58
[4]
  solubility: < 500 µg/mL
[22]
  GI50: 1380 nM
  TGI: 2750 nM
[5]
  pIC50: 5.99
[23]
  growth at 10 µM: 23.3%
[24]
  growth at 10 µM: -13.1%
[6]
  pIC50: 5.76
[7]; buffer
  solubility: > 4400 µg/mL
[8]
  pIC50: 5.66
[9]
  pIC50: 5.46
[10]
  pIC50: 5.58
[26]
  growth at 10 µM: -2.71%
[27]
  growth at 10 µM: 29.8%
[11]
  pIC50: 5.49
[28]
  growth at 10 µM: 14.4%
